Experimental findings from the EternaBench riboswitch data are described below.

In this data set the test system is MS2 coat protein. Kind of data set: apparent Kd, MS2 coat protein; higher = weaker binding; RNA-MaP array; FMN 200 µM where present. A digest of the protocol: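 The titrant was SNAP-549-labelled MS2 coat protein, run from 0.7 or 1.5 nM in doubling steps to 3 µM. It was applied to designs transcribed by stalled E. coli RNA polymerase on Illumina sequencing-chip clusters, without ligand first and then with constant ligand, in 100 mM Tris-HCl pH 7.5, 80 mM KCl, 4 mM MgCl2, BSA, DTT, yeast tRNA and Tween-20. The apparent Kd is the median of filtered per-cluster binding-curve fits, with green signal normalised to red-channel RNA signal and control-cluster median Fmax.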

The mark [1] stands for this setting: designed as: ON switch for flavin mononucleotide, no ligand.
[2] abbreviates: ligand present: flavin mononucleotide, designed as: ON switch for flavin mononucleotide.
The mark [3] stands for this setting: designed as: OFF switch for flavin mononucleotide, no ligand.
The mark [4] stands for this setting: ligand present: flavin mononucleotide, designed as: OFF switch for flavin mononucleotide.

Turning to “GUGGUCAGACAUGAGGAUCACCCAUGUGGAAUAAAUAACGGACAGGAUAUAGAAUAUAGGAUAUACUAGAAGGGUUGAUUGGUG”, the “apparent Kd” value by setting is: under setting [1], 55.7 nM; under setting [2], 57.3 nM.

With “UUACCUCAUGAGAAGGACAUGAGGAUCACCCAUGUAGGAUAUCGUGGGACACUGGUAUUGAAUCUUCGGAUUCAAUACCUGUGU”, the “apparent Kd” value came to 465 nM under setting [1] and 29 nM under setting [2].

As for “AUAAAUCAUGUAGGAUAUGCGUGGCGAAGCUAUGCAGAAGGACAUGAGGAUCACCCAUGUCUUUCCGUCUGCGUAUAGACGGAA”, the “apparent Kd” value is, setting by setting: under setting [3], 30.5 nM; under setting [4], 279 nM.

Turning to “GGAGCACAUCAAUACAUGAGGAUCACCCAUGUCGAAUGAUAUGAGGAUAUGCAUCGGAAAACGAUGUAGAAGGCAUAGUGCUCC”, the “apparent Kd” value by setting is: under setting [1], 15.6 nM; under setting [2], 6.27 nM.

On to “AAAUCUUACGAAGGAUAUACAAACAUGAGGAUCACCCAUGUGUGUUUCGUGUUACUGAAAUUCGGGUAGAAGGUCGUAGACAUA”, for which the “apparent Kd” value is, setting by setting: under setting [3], 27.7 nM; under setting [4], 19.2 nM.

“AGUGUCAUCGAGAAGGCCUUGACAUGAGGAUCACCCAUGUUAUAACAUGGGAGGAUAUCGAUGAUACAGCUACGUUUCGUAGCA”: the “apparent Kd” value runs as follows: under setting [1], 509 nM; under setting [2], 46.7 nM.

In the case of “GGACGUCAGAUUAACAUGAGGAUCACCCAUGUCUUUUGACAUGAGGAUAUCGAUCCUAAUUGGAUCGAGAAGGCAUGGACGUCC”, the “apparent Kd” value by setting is: under setting [1], 1180 nM; under setting [2], 96.8 nM.

For “ACGAAGACACAAAUGUUCCACGGUGCAGAAGGGUCCCUCACAUGAGGAUCACCCAUGUAACUCGGACAGGAUAUGCUCUUGGGA”, the “apparent Kd” value runs as follows: under setting [1], 47.4 nM; under setting [2], 5.86 nM.

In the case of “ACUGUUUGACUCCUCUUAUACAUGAGGAUCACCCAUGUUAUCGAGGAUAUGCAUUAGAGUGUUUAGCAGAAGGCGAUGUAAUUG”, the “apparent Kd” value under setting [3] is 6.72 nM and the “apparent Kd” value under setting [4] is 14.4 nM.

In the case of “GGAAAACAUGAGGAUCACCCAUGUGAGGAUAUCGAUGUCCAAAGAGAGGUGCGGGACUCGAGAAGGCACUUGGA”, the “apparent Kd” value by setting is: under setting [3], 45.9 nM; under setting [4], 50.2 nM.

Consider “GGACUGGACUAGAAGGGUGAUGCGCUCGCAGACACAGGAUAUAGUCACAUGAGGAUCACCCAUGUCGGUCCAUGUAAAGAAACU”, for which the “apparent Kd” value came out at 20.2 nM under setting [1] and 14.8 nM under setting [2].

For “UCAUACAUUCGAGGAUAUCGGUGAUUAAUUUUACGAGAAGGCGAUAUAAGAUUUAAUUUUUAAGACAUGAGGAUCACCCAUGUA”, the “apparent Kd” value is, setting by setting: under setting [1], 30.7 nM; under setting [2], 29.6 nM.

As to “AAAUUUAACGAAGGAUAUACUAACAUGAGGAUCACCCAUGUGUGUUUCGUGUUGCUGAAAUUCGGGUAGAAGGUCGUAUACAUA”, the “apparent Kd” value worked out at 41 nM under setting [3] and 28.7 nM under setting [4].

In the case of “GUAGCAUAAUCAGGAUAUUCAGCGAAUAGAUUGACAUGAGGAUCACCCAUGUGGCGAAAGCCUCGGGAGAAGGGAUAAUGCUAC”, the “apparent Kd” value worked out at 399 nM under setting [1] and 76.8 nM under setting [2].

Consider “GUCAGCUCGUGAGGAUAUACAUGUGCUGGAGACAGCACUAUUAAAUUCACAUGAGGAUCACCCAUGUAGAAGGCACGAGCUGAU”, for which the “apparent Kd” value by setting is: under setting [3], 15.2 nM; under setting [4], 18.6 nM.

“UGGGUUACAGGAUAUACAUGAGGAUCACCCAUGUCAUGUUUCGUGGCGGAUAGCUCGAGUAGAAGGGUGCAUCC”: the “apparent Kd” value runs as follows: under setting [3], 50 nM; under setting [4], 60.4 nM.

As for “GACGGUGAUGUAGGAUAUACGCUGGAAUACAGCGUAGAAGGACAUGAGGAUCACCCAUGUAGAGUGUCUCCAAAUAACACCGUC”, the “apparent Kd” value by setting is: under setting [3], 43.5 nM; under setting [4], 284 nM.

On to “GGAUAGGACAGAGGAUAUACGUGCUAGAGAUACUGGCAAAAUUUCCUCACAUGAGGAUCACCCAUGUAGAAGGCUGUCCUAUCG”, for which the “apparent Kd” value reads like this: under setting [3], 16.6 nM; under setting [4], 374 nM.

Consider “GGUACUCAAAGAGUACUUGGUCGAACAUGAGGAUCACCCAUGUAGGAUAUGCAAAGCAAGAAGUAGCAGAAGGACAUGUGCAGC”, for which the “apparent Kd” value is, setting by setting: under setting [3], 13.5 nM; under setting [4], 36.1 nM.

Consider “UAAAUGUGAGGAUAUCAGGUGUGCUAGCGAACUGGUACAUCUGAGAAGGCACAUGAGGAUCACCCAUGUUCCUU”, for which the “apparent Kd” value by setting is: under setting [3], 17 nM; under setting [4], 61.5 nM.

With “AACAUGGCAGAGGAUAUAGGACGCUGGCAUAAACUAGAAGGCUGCACAUGAGGAUCACCCAUGUGUUCCUAAAC”, the “apparent Kd” value is, setting by setting: under setting [3], 21.7 nM; under setting [4], 39.4 nM.

“GGUGGCGUGAUAACGCUAGAUAUAACAUGAGGAUCACCCAUGUAGGAUAUCCCGCCGUGAGGGCGGGAGAAGGACAACCGAUGG”: the “apparent Kd” value reads like this: under setting [3], 37.1 nM; under setting [4], 34.9 nM.

Take “UUAUGUUUUGUAGGAUAUCAUUAGUUAUGUAUUAUAAUUGAAAUUUUGAUUUGAGAAGGACAUUUACAUGAGGAUCACCCAUGU”: the “apparent Kd” value is, setting by setting: under setting [3], 13.4 nM; under setting [4], 9.92 nM.

Consider “UACCGCUCUGAAGGAUAUCCACUGGGAUGCUGGAUGUAUGAGCGUACAUGAGGAUCACCCAUGUAGGAGAAGGUCAGGCAUUCC”, for which the “apparent Kd” value under setting [3] worked out at 5.8 nM and the “apparent Kd” value under setting [4] was 7.84 nM.

For the sequence “GUCAGCUCGUGAGGAUAUACAACACUGCUUCGGCAGUGUCUUAAGAUCACAUGAGGAUCACCCAUGUAGAAGGCACGAGCUGAU”, the “apparent Kd” value under setting [3] turned out to be 8.98 nM and the “apparent Kd” value under setting [4] was 168 nM.

Consider “AAGUCGUGAGGAUAUACAUGGAUAUACAUUUAUGUGGACCUACAUGAGGAUCACCCAUGUAGAAGGCACGACUA”, for which the “apparent Kd” value came out at 196 nM under setting [3] and 93.5 nM under setting [4].

On to “AAGUCGACGGUGAGGAUAUUGGUUGAACGACAGAUUAAGAAGGUACAUGAGGAUCACCCAUGUGGGUAACGUCG”, for which the “apparent Kd” value under setting [3] amounted to 100 nM and the “apparent Kd” value under setting [4] turned out to be 83 nM.

As to “GCCAUCGCAUGAGGAUAUGGUCAGCUUUGCUGACCAGAAGGCAUGUCAUAAGACAUGAGGAUCACCCAUGUAGUUAAGAUGGCA”, the “apparent Kd” value was 778 nM under setting [1] and 47.9 nM under setting [2].

For “UUCCUCGUUGUGAGGAUAUCGUCCGUGUUUUGUUACGAGAAGGCACAUGAGGAUCACCCAUGUUUUUUGUUUUU”, the “apparent Kd” value is, setting by setting: under setting [3], 39.2 nM; under setting [4], 77.7 nM.

With “AGGUACAUGAGGAUCACCCAUGUAAGAGCCCUCAUGCGAUGUAGAAGGAUAAUGCGAGAAGAGCUAUAGGAUAUACAUGAGAAA”, the “apparent Kd” value under setting [3] came to 156 nM and the “apparent Kd” value under setting [4] was found to be 139 nM.

Regarding “GGAGCACGCACAGGAUAUCCGGCGGCGCUCGUCGGAGAAGGGUGACAUGAGGAUCACCCAUGUACGUGCAACUCAGUUUGAGUG”, the “apparent Kd” value by setting is: under setting [1], 95.6 nM; under setting [2], 40.4 nM.

Consider “GGUCGUCAAGUCAGGAUAUCGUAUAAUAGAUAUAACGAGAAGGGACAUGAGGAUCACCCAUGUCGUCUCAUCAG”, for which the “apparent Kd” value reads like this: under setting [3], 17.1 nM; under setting [4], 23.7 nM.

For “UUAUCUCAUGAGAAGGACAUGAGGAUCACCCAUGUAGGAUAUCAUGGGUCAGAGGAAUUGAAUCUUCGGAUUCAAUUACUCUUC”, the “apparent Kd” value was 72 nM under setting [1] and 12.2 nM under setting [2].

For the sequence “UUAGCGUAAGUAAGGAUAUGCUGGUCGAAAGACCAGCAGAAGGUACAUGAGGAUCACCCAUGUGGAUUCGUUAU”, the “apparent Kd” value stood at 27.8 nM under setting [3] and 92.6 nM under setting [4].

For “UAUAUGUCAGGAUAUUGAUUGGGAUGGAAUUUAGUUUUGGUUAAGAAGGGACAUGAGGAUCACCCAUGUUCCUC”, the “apparent Kd” value under setting [3] came out at 17.1 nM and the “apparent Kd” value under setting [4] worked out at 18.4 nM.

In the case of “AGAGGUCGCACAGGAUAUCAUACAUGAGGAUCACCCAUGUCAGAAAACAAAUGAGAAGGGUGCGCGUUAAUCGCUUGUGAAGAA”, the “apparent Kd” value came to 16.7 nM under setting [1] and 4.8 nM under setting [2].
